Compounds with a hit are over-represented: about 3.3% of the library has one in this group of screens.
Jurkat tox 60K – cytotoxicity toward Jurkat cells | Jurkat E6.1 viability, ATP luminescence, 48 h | inhibition, % at 4 µM | 56,000 compounds, 1.2% hits;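 active = inhibition above the mean inhibition of all tested compounds plus 3 SD, cut at about 28% in these data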
5HT1a ag – agonists of human 5-HT1a serotonin receptor; P08908; CHO 5-HT1a Ga15 NFAT-bla reporter, FRET ratio; 0% basal, 100% maximal reference agonist; activation, % at 10 µM; 65,000 compounds, 0.56% hits;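 active = activation above the screen-wide mean activation plus 3 SD, cut at about 19% in these data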
Target sequence (P08908 whole entry, looked up): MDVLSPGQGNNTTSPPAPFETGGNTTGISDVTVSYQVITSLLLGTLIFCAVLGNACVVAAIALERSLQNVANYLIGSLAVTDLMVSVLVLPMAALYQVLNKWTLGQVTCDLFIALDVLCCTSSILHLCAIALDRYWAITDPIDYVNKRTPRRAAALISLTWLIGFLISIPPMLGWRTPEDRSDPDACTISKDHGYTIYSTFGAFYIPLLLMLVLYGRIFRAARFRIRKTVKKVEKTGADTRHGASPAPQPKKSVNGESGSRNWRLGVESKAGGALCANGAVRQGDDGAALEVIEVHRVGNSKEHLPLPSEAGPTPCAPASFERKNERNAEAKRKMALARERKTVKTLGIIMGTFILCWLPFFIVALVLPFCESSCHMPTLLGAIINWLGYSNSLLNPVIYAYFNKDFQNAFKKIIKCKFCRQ
HTR1E antagonist – antagonists of human 5-HT1E serotonin receptor; P28566; CHO 5-HT1E Ga15 NFAT-bla reporter, FRET, antagonist; inhibition, % at 6 µM; 65,000 compounds, 0.99% hits;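 active = inhibition above a set limit, the mean inhibition across every tested compound plus 3 SD, cut at about 29% in these data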;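 note: signal is the 460 over 535 nm emission ratio of beta-lactamase substrate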
5-HT1A blocker – antagonists of human 5-HT1a serotonin receptor; P08908; CHO 5-HT1a Ga15 NFAT-bla reporter, antagonist mode; inhibition, % at 10 µM; 62,000 compounds, 0.68% hits; AID 612;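 active = inhibition above the mean of all tested compounds plus 3 SD, cut at about 43% in these data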;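 note: receptor stimulated by 5-CT agonist at 100 nM near EC80; beta-lactamase reporter measured by ratiometric fluorescence of a cleavable substrate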
5HT1E ag – 5-HT1E (human) receptor agonism; 65,000 compounds, 0.69% hits; AID 574; P28566; activation, % at 6 µM; CHO 5-HT1E Ga15 NFAT-bla reporter, FRET; 0% DMSO wells, 100% control agonist wells;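 active = activation above a set limit, the screen-wide mean activation plus 3 SD, cut at about 8.5% in these data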
HEK293 NFkB inh – inhibitors of the PMA/ionomycin-induced NF-kB reporter in HEK293 cells | inhibition, % at 3 µM | 62,000 compounds, 0.21% hits | HEK-293 NF-kB luciferase reporter, luminescence | AID 465;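 active = inhibition above the mean of all tested compounds plus 3 SD, cut at about 40% in these data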
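System – HEK-293 cells with stable firefly luciferase reporter driven by four HIV NF-kB elements · Doses – one dose, 3 µM · Schedule – 1 h compound pre-incubation, 16 h PMA/ionomycin at 37 °C · Technique – luminescence from luciferase substrate reagent · Measure – percent inhibition normalized per plate to DMSO and reference-inhibitor controls · Replicates – tested once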
Of the large screens only hits and unclear results are named; the others gave an inactive call.

CCOc1ccc(NC(=O)CN(C)CC(=O)Nc2ccccc2C#N)cc1OCC	5HT1a ag 288.6
Cc1ccc(CS(=O)(=O)CCC(=O)N2CCOCC2)cc1	none
Cc1cccc(-n2ncc3c(N(CCO)CCO)ncnc32)c1	none
COc1ccc(C(=O)Nc2ccc(Cl)cc2C(=O)NCc2ccco2)cc1OC	HTR1E antagonist 40.1
CC1(C)Oc2ccc(NC(=O)C3COc4ccccc4O3)cc2O1 (configuration not stated)	none
Cc1cc(NC(=O)CSc2nc3c([nH]c4ccccc43)c(=O)n2-c2cccc(C(F)(F)F)c2)no1	none (no result: Jurkat tox 60K)
CCN1C=CC(=C2C(=O)c3ccccc3C2=O)C=C1	HEK293 NFkB inh 50
O=C(OCn1nnc2ccccc2c1=O)C1CCN(S(=O)(=O)c2cccs2)CC1	none
Cc1ccc(OCn2c(=O)sc3ccccc32)cc1	none
O=c1[nH]c(CSc2nnc(NCCCN3CCOCC3)s2)nc2cc(Cl)ccc12	none
O=S1(=O)C=C(Sc2nnc(-c3ccccc3)o2)c2ccccc21	Jurkat tox 60K 101.4, HTR1E antagonist 106.5, 5-HT1A blocker 104.3
CCOc1cc(N2CCOCC2)c(OCC)cc1NS(=O)(=O)c1ccc(Cl)s1	Jurkat tox 60K 69
C(=C\c1ccccc1)/CSc1nnc(-c2ccccn2)n1Cc1ccco1	Jurkat tox 60K 86.1, 5-HT1A blocker 52.0
CN1CCN(CCCC(=O)c2ccc(F)cc2)CC1	none
C=CCc1ccccc1OCCCCN1CCCC1	5HT1E ag 10
Cc1cccc(NC(=O)Nc2ccc(C#N)cc2)n1	HTR1E antagonist 32, 5-HT1A blocker 83
CCOC1(OCC)N=C(N)C2(C#N)C(c3ccc(NC(C)=O)cc3)C12C#N (configuration not stated)	none
Cc1ccc(NC(=O)CC2Nc3ccccc3NC2=O)cc1Cl (configuration not stated)	5HT1a ag 33.9, 5HT1E ag 13.7
c1ccc(-c2nc(N3CCCCCC3)c3ccccc3n2)nc1	Jurkat tox 60K 72
CCOC(=O)C(O)(NC(=O)c1cccnc1)C(F)(F)F (configuration not stated)	5HT1E ag 10.1
CCOC(=O)c1cnc(-n2nc(C)cc2C)nc1NCc1ccc2c(c1)OCO2	5-HT1A blocker 43.2
CCc1ccccc1OCCCCN1CCCC1	5HT1E ag 12
Cc1ccc(-c2nn(C)c(=O)c3ccccc23)cc1S(=O)(=O)N1CCCC1	HTR1E antagonist 36
C/C=C/Cn1c(SCc2ccc(C)cc2)nc2c1c(=O)[nH]c(=O)n2C	HTR1E antagonist 30
C=CCc1ccccc1OCC(CN1CCCCC1)OC(C)=O (configuration not stated)	none
COc1ccc(-n2ncc3c(N(C)C4CCCCC4)ncnc32)cc1	5HT1a ag 31, HEK293 NFkB inh 46
O=C(C1CCCN(S(=O)(=O)c2ccc(Br)s2)C1)N1CCCCCC1 (configuration not stated)	5HT1a ag 37 (no result: Jurkat tox 60K)
Clc1ccc2[nH]c3c(NCCCN4CCOCC4)ncnc3c2c1	none (no result: Jurkat tox 60K, 5-HT1A blocker, HEK293 NFkB inh)
O=C1c2ccccc2C(=O)N1CSc1ncccn1	none
O=C1CCCN1CCCNc1ncnc2c1[nH]c1ccc(Cl)cc12	HTR1E antagonist 35
CN(c1cc(=O)n2ccccc2n1)C1CCCCC1	5HT1a ag 30
CCOC(=O)C1=C(CNCc2ccc(C)cc2)NC(=O)NC1c1ccc(OC)cc1 (configuration not stated)	Jurkat tox 60K 34.6
C=CCn1c(SCc2ccc(F)cc2)nc2c1c(=O)[nH]c(=O)n2C	none
COc1ccc2c(c1)N(C)C(=O)CC(c1ccccc1)=N2	none
Brc1ccc2[nH]c3nc(SCCN4CCOCC4)nnc3c2c1	HTR1E antagonist 36
CCCCN(C)CCCNC(=O)Cn1c(=O)sc2ccccc21	5HT1E ag 69.7 (no result: Jurkat tox 60K)
COc1ccc(-n2ncc3c(N4CCC(C)CC4)ncnc32)cc1	none
Cc1cccc(NC(=O)Nc2cccc(C#N)c2)n1	none
COCc1c(C)cc(C)c(/C=N/O)c1C	none
O=C1CC(c2ccccc2)CC(O)=C1C=NCCN1CCN(C(=O)Nc2ccccc2)CC1 (configuration not stated)	none
COCC(=O)NC1CCN(C(=O)Nc2ccc(Br)cc2)CC1	none
CCCn1c(=O)c(C(=O)Nc2nnc(C)s2)c(O)c2ccccc21	none
O=C(COC(=O)CCC(=O)c1ccc2c(c1)OCCO2)NCc1ccc2c(c1)OCO2	none
O=C(c1ccccc1)c1ccc(OCC(O)CN2CCCCC2)cc1 (configuration not stated)	none
O=C(CNS(=O)(=O)c1ccccc1)NCc1ccccn1	none
Cc1cccc(-n2ncc3c(N(C)C4CCCCC4)ncnc32)c1	HEK293 NFkB inh 62
COc1ccc(CCNc2c(C)c(C)nc3ncnn23)cc1	Jurkat tox 60K 92.2, HEK293 NFkB inh 46.3
CCN(CC)CCNCc1ccc(-c2ccc(Cl)cc2)o1	none
CCN(CC)c1ccc(-c2nn3c(-c4n[nH]c5c4CCC5)nnc3s2)cc1	Jurkat tox 60K 97, HTR1E antagonist 70, 5-HT1A blocker 56
CN(C)CCNC(=O)C(C(=O)c1ccc(F)cc1)n1ccccc1=O (configuration not stated)	5HT1a ag 120
C[N+]1=C2CCCCCN2C(O)(c2ccccc2)C1 (configuration not stated)	5HT1a ag 20.0, 5HT1E ag 51.0
O=C(NCc1ccc(Cl)cc1)C1CCCN(S(=O)(=O)c2cnc[nH]2)C1 (configuration not stated)	none
CCOC(=O)c1cc2c(ccn2C)n1Cc1ccccc1C	5-HT1A blocker 44.1
CCOc1cc(N2CCOCC2)c(OCC)cc1NC(=O)CCS(=O)(=O)c1ccc(Cl)cc1	none
Cn1cc(/C=N/n2cnc3scc(-c4ccccc4)c3c2=O)c2ccccc21	Jurkat tox 60K 40.6, HTR1E antagonist 30.3
CCOc1ccccc1NC(=O)Cn1nnc(C(=O)NCc2ccco2)c1N	Jurkat tox 60K 97.5, HTR1E antagonist 73.2, HEK293 NFkB inh 41.9
COc1ccccc1-c1cc(C(F)(F)F)nc(S(=O)(=O)CCCC(=O)N2CCCCC2C)n1 (configuration not stated)	Jurkat tox 60K 58.1, 5-HT1A blocker 63.7
O=C(c1ccc(Cl)cc1)c1ccc(OCC(O)CN2CCOCC2)cc1 (configuration not stated)	5HT1E ag 9.1
O=C1N[C@@H](Cc2cnc[nH]2)C(=O)N2CCC[C@@H]12	none (no result: Jurkat tox 60K, 5-HT1A blocker, HEK293 NFkB inh)
O=C(c1ccco1)N(CCCN1CCOCC1)c1nc(-c2ccc(Cl)cc2)cs1	5-HT1A blocker 48
Cc1nn(C)c(C)c1NS(=O)(=O)c1ccccc1	none
COC(=O)c1ccc(Oc2cc(C)nc(SC)n2)cc1	Jurkat tox 60K 65
Cc1ccc(Cn2c(SCc3cccnc3)nc3c2c(=O)n(C)c(=O)n3C)cc1	5HT1a ag 29
COc1ccc(CC(NC(C)=O)C(=O)N2CCN(C(=O)Nc3ccc(Cl)cc3)CC2)cc1OC (configuration not stated)	none
O=C(Cc1ccc(F)cc1)Nc1c2c(nn1-c1cccc(Cl)c1)CS(=O)C2 (configuration not stated)	none
